Reference: ChEMBL document CHEMBL1133686, “6-Aminoquinolones as new potential anti-HIV agents” (J Med Chem, 2000)
pEC50: −log10 of the molar value. “And” between values parts separate entries of the source, which are not always exact repeats. Identical values can stand only once.

Legend:
[1] = tested on: C8166; assay: Selectivity index in HIV-1 infected C8166 (human CD4) cells.; format: functional
How it was run: (§1)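 Selectivity index in C8166 cells, computed as the ratio of TC50 (concentration reducing cell growth by 50%) to EC50 (concentration reducing supernatant reverse transcriptase activity by 50% in HIV-1 IIIB-infected cultures).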

[2] = tested on: Human immunodeficiency virus 1; assay: In vitro antiviral activity against HIV-1 IIIB in C8166 (human CD4) cells.; format: functional, organism-based; settings: Human immunodeficiency virus 1, C8166
How it was run: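 HIV-1 IIIB infection of C8166 cells, compounds from DMSO stocks of 25 mM or higher. EC50 is the drug concentration (μM) reducing reverse transcriptase activity of culture supernatants by 50%. Syncytium formation, gp120 ELISA and cytopathic-effect reduction were also scored. Values are the mean of at least three experiments run in triplicate.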

[3] = tested on: C8166 (human); assay: In vitro toxicity to C8166 (human CD4) cells.
[4] = tested on: Herpes simplex virus 1; assay: Antiviral activity determined against herpes simplex virus type 1 (HSV-1) in vero cells; settings: Herpes simplex virus 1, Vero
[5] = Toxicity which reduces cell growth by 50% against herpes simplex virus type 1 (HSV-1) in vero cells
[6] = Selectivity index expressed as ratio of TC50 (HIV-1) to EC50 (HIV-1) in C8166 cells; format: functional; how it was run: as §1

| Compound | SI [1] | pEC50 [2] | TC50 [3] [µM] | pEC50 [4] | TC50 [5] [µM] | SI [6] |
| --- | --- | --- | --- | --- | --- | --- |
| Cc1c(N2CCN(c3ccccn3)CC2)c(N)cc2c(=O)c(C(=O)O)cn(C)c12 | 6 | 5.12 | 46.2 |  |  |  |
| CC(C)(C)n1cc(C(=O)O)c(=O)c2cc(N)c(N3CCN(c4ncccn4)CC3)cc21 | 4 | 5.02 | 42.6 |  |  |  |
| O=C(O)c1cn(C2CC2)c2cc(N3CCNCC3)c(F)cc2c1=O [CIPROFLOXACIN] | 1.6 | 4.00 | 160 |  |  |  |
| CC(C)(C)n1cc(C(=O)O)c(=O)c2cc(N)c(N3CCN(c4ccc(F)cc4)CC3)cc21 | 1.2 | 5.07 | 10.7 |  |  |  |
| Cc1cn([C@H]2C[C@H](N=[N+]=[N-])[C@@H](CO)O2)c(=O)[nH]c1=O [ZIDOVUDINE] | 25000 | 7.70 | 500 |  |  |  |
| Nc1cc2c(=O)c(C(=O)O)cn(N3CCN(c4ccccn4)CC3)c2cc1Cl | >2 | 3.30 | >1000 |  |  |  |
| COc1ccccc1N1CCN(c2cc3c(cc2N)c(=O)c(C(=O)O)cn3C(C)(C)C)CC1 | 6 and 9 | 5.49 | 20 | 4.48 | 300 |  |
| COc1ccc(N2CCN(c3cc4c(cc3N)c(=O)c(C(=O)O)cn4C(C)(C)C)CC2)cc1 | 1.4 | 5.02 | 13.8 |  |  |  |
| CC(C)(C)n1cc(C(=O)O)c(=O)c2cc(N)c(N3CCN(c4ccccn4)CC3)cc21 | 4 | 5.70 | 8.1 | 4.09 | 290 |  |
| CNc1cc2c(=O)c(C(=O)O)cn(C)c2cc1N1CCN(c2ccccn2)CC1 | 5 | 5.46 | 19.5 |  |  |  |
| Cc1c(N2CCC(C)CC2)c(N)cc2c(=O)c(C(=O)O)cn(C3CC3)c12 | 4 | 4.70 | 80 |  |  |  |
| CN1CCN(c2c(F)cc3c(=O)c(C(=O)O)cn4c3c2SCC4)CC1 [RUFLOXACIN] | 2 | 3.70 | 400 |  |  |  |
| CCOC(=O)c1cn(C)c2cc(N3CCN(c4ccccn4)CC3)c(N)cc2c1=O | 1.5 | 4.43 | 57 | < 3.52 | >300 |  |
| Nc1cc2c(=O)c(C(=O)O)cn(C3CC3)c2cc1N1CCN(c2ccccn2)CC1 |  | 6.15 | 9 | 4.42 | 95 |  |
| O=C(O)c1cn(C2CC2)c2cc(N3CCN(c4ccccn4)CC3)c(F)cc2c1=O | 13 | 5.30 | 65 |  |  |  |
| Cc1c(N2CCc3ccccc3C2)c(N)cc2c(=O)c(C(=O)O)cn(C3CC3)c12 | 5 | 4.10 | 400 |  |  |  |
| CCOC(=O)c1cn(C(C)(C)C)c2cc(N3CCN(c4ccccn4)CC3)c(N)cc2c1=O | 1.5 | 4.29 | 77.9 | < 3.52 | >300 |  |
| Cn1cc(C(=O)O)c(=O)c2cc(N)c(N3CCN(c4ccccn4)CC3)cc21 | 70 | 7.00 | 7 | 4.52 | 270 | 70 |
| CC(C)(C)n1cc(C(=O)O)c(=O)c2cc(N)c(N3CCc4ccccc4C3)cc21 | 2 | 4.40 | 80 |  |  |  |
| CC(C)(C)n1cc(C(=O)O)c(=O)c2cc(F)c(N3CCN(c4ccccn4)CC3)cc21 | 5 | 5.12 | 40 |  |  |  |
| Cn1cc(C(=O)O)c(=O)c2cc(F)c(N3CCN(c4ccccn4)CC3)cc21 | 5 | 5.89 | 7 |  |  |  |
